Experimental data from ChEMBL document CHEMBL4689842, “EUbOPEN Chemogenomics Library wave 1” (2021).
Values joined by “and” are separate entries in the source; they are usually repeats but may differ in a detail not shown here. Equal values may be shown once.

Test system: U2OS
Assay: Multiplex assay against U2OS
Type: toxicity, cell-based
Settings: human, 1 µM, compound concentration 1 uM
Summary of the method: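 Imaging took place on a CQ1 microscope at 37°C and 5% CO2 once compound had been added to live cells stained at seeding with Hoechst33342, BioTracker Green Microtubule Cytoskeleton Dye, MitoTracker Red and Annexin V Alexa Fluor 680. CellPathfinder machine-learning gating classed cells as Hoechst high-intensity objects or normal cells, classed normal cells as having healthy, pyknosed or fragmented nuclei, and classed pyknosed cells as mitotic or apoptotic. Tubulin, mitochondrial-mass and membrane-permeability phenotypes are per cents of the healthy-nucleus cells.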

CN([C@@H](Cc1ccc(OS(=O)(=O)c2cccc3cnccc23)cc1)C(=O)N1CCN(c2ccccc2)CC1)S(=O)(=O)c1cccc2cnccc12
Population Apoptotic (%) (12 h, replicate 1): 52% and 61%
Population Fragmented Nuclei (%) (12 h, replicate 1): 3% and 2%
Population Healthy Nuclei (%) (12 h, replicate 1): 83% and 89%
Population Hoechst High Intensity Objects (%) (12 h, replicate 1): 1%
Population Membrane Permeable-Phenotype (%) (12 h, replicate 1): 38% and 75%
Population Mitochondria Different-Phenotype (%) (12 h, replicate 1): 32% and 23%
Population Mitotic Cells (%) (12 h, replicate 1): 47% and 38%
Population Normal (%) (12 h, replicate 1): 98%
Population Pyknosed Nuclei (%) (12 h, replicate 1): 12% and 7%
Population Tubulin-Different-Phenotype (%) (12 h, replicate 1): 99%
Total Cell Count (12 h, replicate 1): 150 and 181
Population Apoptotic (%) (12 h, replicate 2): 25% and 40%
Population Fragmented Nuclei (%) (12 h, replicate 2): 16% and 6%
Population Healthy Nuclei (%) (12 h, replicate 2): 74% and 79%
Population Hoechst High Intensity Objects (%) (12 h, replicate 2): 13% and 15%
Population Membrane Permeable-Phenotype (%) (12 h, replicate 2): 33% and 69%
Population Mitochondria Different-Phenotype (%) (12 h, replicate 2): 46% and 45%
Population Mitotic Cells (%) (12 h, replicate 2): 75% and 60%
Population Normal (%) (12 h, replicate 2): 86% and 84%
Population Pyknosed Nuclei (%) (12 h, replicate 2): 9% and 13%
Population Tubulin-Different-Phenotype (%) (12 h, replicate 2): 100%
Total Cell Count (12 h, replicate 2): 104 and 101
Population Apoptotic (%) (24 h, replicate 1): 69% and 58%
Population Fragmented Nuclei (%) (24 h, replicate 1): 4% and 5%
Population Healthy Nuclei (%) (24 h, replicate 1): 75% and 73%
Population Hoechst High Intensity Objects (%) (24 h, replicate 1): 2% and 1%
Population Membrane Permeable-Phenotype (%) (24 h, replicate 1): 25% and 68%
Population Mitochondria Different-Phenotype (%) (24 h, replicate 1): 55%
Population Mitotic Cells (%) (24 h, replicate 1): 30% and 41%
Population Normal (%) (24 h, replicate 1): 97% and 98%
Population Pyknosed Nuclei (%) (24 h, replicate 1): 20% and 21%
Population Tubulin-Different-Phenotype (%) (24 h, replicate 1): 98% and 99%
Total Cell Count (24 h, replicate 1): 154 and 198
Population Apoptotic (%) (24 h, replicate 2): 57% and 53%
Population Fragmented Nuclei (%) (24 h, replicate 2): 15% and 12%
Population Healthy Nuclei (%) (24 h, replicate 2): 68%
Population Hoechst High Intensity Objects (%) (24 h, replicate 2): 12% and 9%
Population Membrane Permeable-Phenotype (%) (24 h, replicate 2): 32% and 54%
Population Mitochondria Different-Phenotype (%) (24 h, replicate 2): 62% and 70%
Population Mitotic Cells (%) (24 h, replicate 2): 42% and 46%
Population Normal (%) (24 h, replicate 2): 87% and 90%
Population Pyknosed Nuclei (%) (24 h, replicate 2): 15%
Population Tubulin-Different-Phenotype (%) (24 h, replicate 2): 100%
Total Cell Count (24 h, replicate 2): 99 and 102
